Read-outs that look alike come from different tables or passages of the source. Square brackets hold non-standard residues; d marks the D form. Peptide text beside a SMILES is read from it. Orn(N5-OH,N5-Ac) = CC(=O)N(O)CCC[C@H](N)C(=O)O
Columns and labels:
YxeB-S142-6×His [1] = target: T1, YxeB-S142-6×His (Bacillus cereus, UniProt Q81IK3, L142S); assay: Fluorescence quenching; assay type: binding
T1 sequence (Q81IK3 19-306 L142S): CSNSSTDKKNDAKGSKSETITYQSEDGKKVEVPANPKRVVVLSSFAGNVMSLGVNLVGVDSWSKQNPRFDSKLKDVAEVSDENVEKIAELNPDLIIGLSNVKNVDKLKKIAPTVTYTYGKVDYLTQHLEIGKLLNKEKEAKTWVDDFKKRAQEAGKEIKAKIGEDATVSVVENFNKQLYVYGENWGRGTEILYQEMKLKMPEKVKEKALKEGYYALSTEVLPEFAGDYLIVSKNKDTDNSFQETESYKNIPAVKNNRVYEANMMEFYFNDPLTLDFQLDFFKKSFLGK

YxeB-L142-6×His [2] = target: T2, YxeB-L142-6×His (Bacillus cereus, UniProt Q81IK3); assay: Substrate binding assay using RP-HPLC; details: bound = substrate detected in the protein complex analyzed by RP-HPLC
T2 sequence (Q81IK3 19-306): T1 sequence (Q81IK3 19-306 L142S)
How it was run: (§1)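 His-tagged protein (2 μM) was bound to Ni-agarose beads in TBS over 2 h at RT. Substrate was added for 10 min at RT: 10 μM metal complex or 20 μM apo-ligand. Pellets were washed twice, then extracted with 20% acetonitrile (Ga complex) or 0.1% TFA for 20 min. C18 RP-HPLC at 220 nm followed, with a 0–25% acetonitrile gradient.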

YxeB-S142-6×His [3] = target: T1, YxeB-S142-6×His; assay: Substrate binding assay using RP-HPLC; details: bound = substrate detected in the protein complex analyzed by RP-HPLC
How it was run: as §1

YxeB-L142-6×His [4] = target: T2, YxeB-L142-6×His; assay: Fluorescence quenching; assay type: binding
[5] = system: DFO:YxeB-L142-6×His complex; assay: Iron exchange experiment in vitro analysed by RP-HPLC; assay type: biochemical, Bacillus cereus; details: for metal exchange rate (FO formed): 0.2 nmol/mL added; for FO bound to YxeB (iron transferred to DFO): 0.2 nmol/mL metal–substrate added to YxeB:DFO, 40 min incubation
[6] = Iron exchange experiment without the YxeB protein; details: 0.2 μM AcFO, 4 μM DFO, no protein; up to 24 h
How it was run: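 No protein was present: 4 μM DFO and 0.2 μM acetylated ferrioxamine (final concentrations) were mixed in TBS at RT. Samples taken at 0 and 5 min and at 1, 3 and 24 h went directly onto C18 RP-HPLC (0.1% TFA/acetonitrile, 0–25% over 50 min, 220 nm).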

[7] = system: DFO:YxeB-S142-6×His complex; assay: Iron exchange experiment in vitro analysed by RP-HPLC; assay type: biochemical, Bacillus cereus
How it was run: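 His-tagged YxeB (2 μM), 4 μM DFO and Ni-agarose beads were mixed 2 h at RT in TBS, then given 0.2 μM (final) acetylated ferrioxamine. Pelleted aliquots were washed twice and eluted 20 min in 0.01% TFA. Eluates ran on C18 RP-HPLC (0.1% TFA/acetonitrile, 0–25% over 50 min, 220 nm) to quantify bound ligands.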

[8] = cited from earlier work
TC137 strain [9] = assay: Disc diffusion assay; assay type: cell-based, Bacillus cereus; details: 10 nmol infused in the disc (supplement: 10 pmol)
How it was run: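 Sterile filter discs were loaded with 10 nmol siderophore; 6 μL DMSO served as the negative control. Growth was scored around each disc.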

TC137 strain [10] = assay: Growth assay in iron-limited minimum medium; assay type: cell-based, Bacillus cereus; details: 10 or 100 nM siderophore in iron-limited minimum medium
YxeB-S142-6×His [11] = target: T1, YxeB-S142-6×His; details: calculated previously; cited from earlier work
[12] = system: DFO:YxeB-S142-6×His complex; assay: Fe-/Ga-/Cr-DFO substrate binding; assay type: biochemical, Bacillus cereus; details: ICP analysis; for metal exchange rates or displaced substrate rates: 0.2 nmol/mL added, 30 min incubation; for substrates bound to YxeB except DFO: 0.2 nmol/mL metal–substrate added to YxeB:DFO, after 30 min incubation
How it was run: (§2)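 2 μM His-tagged YxeB variant, 4 μM DFO and Ni-agarose beads were shaken 2 h at RT in TBS (25 mM Tris-HCl, pH 7.4). Then 0.2 μM (final) Fe-, Ga- or Cr-hydroxamate was added at RT. Pellets collected at 0–30 min were digested overnight in 3.5% nitric acid and measured by ICP with 0.1 ppm Eu internal standard. Results are the mean of three experiments, with standard errors.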

YxeB-L142-6×His [13] = target: T2, YxeB-L142-6×His; details: calculated previously; cited from earlier work
[14] = system: DFO:YxeB-L/S142-6×His complex; assay: ICP exchange or displacement assay, text statements covering both variants; assay type: biochemical, Bacillus cereus; details: 0.2 μM added; for metal (Ga, Fe, Cr) contained in the YxeB complexes: both YxeB-L142 and -S142 complexes; for amounts of metal transferred after 5 min incubation: both variants; for Ga and Fe transferred to the DFO:YxeB complex: within the 5 min incubation time
How it was run: as §2

[15] = system: DFO:YxeB-L142-6×His complex; assay: Fe-/Ga-/Cr-DFO substrate binding; assay type: biochemical, Bacillus cereus; details: ICP analysis; for metal exchange rates or displaced substrate rates: 0.2 nmol/mL added, 30 min incubation; for substrates bound to YxeB except DFO: 0.2 nmol/mL metal–substrate added to YxeB:DFO, after 30 min incubation
How it was run: as §2

[16] = system: wild-type strains, TC128 and TC129; assay: Cr-DFO and Ga-DFO import, metal in cells measured by ICP; assay type: cell-based, Bacillus cereus; details: 2 μM metal complex added in the culture
How it was run: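 B. cereus cultures at OD600 0.8–1.3 received 2 μM metal–siderophore complex. Incubation was 120 min for Cr and 80 min for Ga, by which point OD600 was 1.6–2.1. Cell-associated Cr or Ga was then quantified by ICP. Values are the average of two independent experiments, with standard errors.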

[17] = read-out: Kd (nM) by FQ assay, calculated by Hyperquad, SD in parentheses
[18] = read-out: Kd (nM) by FQ assay, calculated using fluorescence quenching data previously described

## CC(=O)NCCCCCN(O)C(=O)CCC(=O)NCCCCCN(O)C(=O)CCC(=O)NCCCCCN(O)C(C)=O [AcDFO]
YxeB-S142-6×His [1]
  Kd: 30.7 nM
YxeB-L142-6×His [2]
  binding assay (HPLC): bound ^d
YxeB-S142-6×His [3]
  binding assay (HPLC): bound ^d

## CC(=O)NCCCCCN(O)C(=O)CCC(=O)NCCCCCN(O)C(=O)CCC(=O)NCCCCCN(O)C(C)=O.[Fe+3] [AcFO]
YxeB-S142-6×His [1]; [17]
  Kd: 31.6 nM
YxeB-L142-6×His [4]; [17]
  Kd: 25.4 nM
YxeB-L142-6×His [2]
  binding assay (HPLC): bound ^d
[5]; 0.2 μM AcFO added, 8 min
  exchange amount (FO formed) after 8 min incubation: approximately 0.2 μM
[5]; 0.2 μM AcFO, 4 μM DFO, 2 μM YxeB-L142-6×His
  incubation time after which iron exchange with YxeB was complete: 2 min
[5]; RP-HPLC, 0.2 nmol/mL AcFO added, 40 min
  AcDFO bound to YxeB: 0.110 nmol/mL sample
[5]; RP-HPLC, 40 min
  metal exchange rate (FO formed): 77%
[5]; RP-HPLC
  FO bound to YxeB (iron transferred to DFO): 0.153 nmol/mL sample
[5]; RP-HPLC, AcDFO after AcFO addition
  rate of iron-released substrate remaining bound to YxeB: 55%
[6]
  iron exchange between AcFO and DFO without YxeB: did not occur
YxeB-S142-6×His [3]
  binding assay (HPLC): bound ^d
[7]; 0.2 nmol/mL AcFO added
  AcDFO bound to YxeB: 0.089 nmol/mL sample
  metal exchange rate (FO formed): 72%
[7]; 0.2 nmol/mL AcFO added, 10 min incubation
  FO bound to YxeB (iron transferred to DFO): 0.144 nmol/mL sample
[7]; AcDFO after AcFO addition
  rate of iron-released substrate remaining bound to YxeB: 45%

## CC(=O)N(O)CCCCCNC(=O)CCC(=O)N(O)CCCCCNC(=O)CCC(=O)N(O)CCCCCN [DFO, desferrioxamine B]
[8]
  pFe^III: 26.6
TC137 strain [9]
  growth around a disc containing the siderophore: did not grow
TC137 strain [10]
  growth of TC137 compared to wild-type strains TC129 and TC128: delayed
YxeB-S142-6×His [11]
  Kd: 0.0359 µM

## CC(=O)N(O)CCC[C@@H]1NC(=O)CNC(=O)CNC(=O)CNC(=O)[C@H](CCCN(O)C(C)=O)NC(=O)[C@H](CCCN(O)C(C)=O)NC1=O [DFch, desferrichrome] (cyclo(GGG[Orn(N5-OH,N5-Ac)][Orn(N5-OH,N5-Ac)][Orn(N5-OH,N5-Ac)]))
YxeB-S142-6×His [1]
  Kd: 23 nM
YxeB-L142-6×His [4]
  Kd: 104 nM
YxeB-L142-6×His [2]
  binding assay (HPLC): bound ^d
YxeB-S142-6×His [3]
  binding assay (HPLC): bound ^d
TC137 strain [9]
  growth around a disc containing the siderophore: did not grow
TC137 strain [10]
  growth of TC137 compared to wild-type strains TC129 and TC128: delayed

## CC(=O)N([O-])CCCCCNC(=O)CCC(=O)N([O-])CCCCCNC(=O)CCC(=O)N([O-])CCCCCN.[Fe+3] [FO, ferrioxamine B]
[12]
  metal exchange rates or displaced substrate rates: 83%
  substrates bound to YxeB except DFO: 0.166 nmol/mL sample
YxeB-L142-6×His [13]
  Kd: 0.0388 µM
[14]
  metal (Ga, Fe, Cr) contained in the YxeB complexes: > 0.15 nmol/mL reaction solution
  amounts of metal transferred after 5 min incubation: 0.14–0.18 nmol/mL reaction solution
  Ga and Fe transferred to the DFO:YxeB complex: > 70%
[15]
  metal exchange rates or displaced substrate rates: 86%
  substrates bound to YxeB except DFO: 0.172 nmol/mL sample
YxeB-S142-6×His [11]
  Kd: 0.0291 µM

## CC(=O)N(O)CCC[C@@H]1NC(=O)CNC(=O)CNC(=O)CNC(=O)[C@H](CCCN(O)C(C)=O)NC(=O)[C@H](CCCN(O)C(C)=O)NC1=O.[Fe+3] [Fch, ferrichrome] (cyclo(GGG[Orn(N5-OH,N5-Ac)][Orn(N5-OH,N5-Ac)][Orn(N5-OH,N5-Ac)]))
[8]
  pFe^III: 25.2
YxeB-S142-6×His [1]; [18]
  Kd: 29.3 nM
YxeB-L142-6×His [4]; [18]
  Kd: 43 nM
YxeB-L142-6×His [2]
  binding assay (HPLC): bound ^d
[5]; RP-HPLC, 0.2 nmol/mL Fch added, 40 min
  Fch bound to YxeB (displacement): 0.037 nmol/mL sample
[5]; RP-HPLC, 40 min
  metal exchange rate (FO formed): 0%
[5]; RP-HPLC
  FO bound to YxeB (iron transferred to DFO): 0 nmol/mL sample
[5]; displacement mechanism, 0.2 μM Fch, 40 min
  amount of Fch bound to the protein: 0.037 µM
YxeB-S142-6×His [3]
  binding assay (HPLC): bound ^d

## O=C([O-])CN(CCN(CC(=O)[O-])CC(=O)[O-])CC(=O)[O-].[Fe+3] [Fe-EDTA]
[8]
  pFe^III: 23.4
[5]; RP-HPLC, 40 min
  metal exchange rate (FO formed): ≤ 1%
[5]; RP-HPLC
  FO bound to YxeB (iron transferred to DFO): 0.003 nmol/mL sample

## O=C(N[C@H]1COC(=O)[C@@H](NC(=O)c2cccc([O-])c2[O-])COC(=O)[C@@H](NC(=O)c2cccc([O-])c2[O-])COC1=O)c1cccc([O-])c1[O-].[Fe+3] [Fe-Ent, Fe-enterobactin]
[8]
  pFe^III: 34.3
[5]; RP-HPLC, 40 min
  metal exchange rate (FO formed): ≤ 5%

## CC(=O)N(O)CCCCCNC(=O)CCC(=O)N(O)CCCCCNC(=O)CCC(=O)N(O)CCCCCN.[Ga+3] [Ga-DFO]
[12]
  metal exchange rates or displaced substrate rates: 83%
  substrates bound to YxeB except DFO: 0.165 nmol/mL sample
YxeB-S142-6×His [1]; [17]
  Kd: 44.6 nM
YxeB-L142-6×His [4]; [17]
  Kd: 59.2 nM
YxeB-L142-6×His [2]
  binding assay (HPLC): bound ^d
YxeB-S142-6×His [3]
  binding assay (HPLC): bound ^d
[14]
  metal (Ga, Fe, Cr) contained in the YxeB complexes: > 0.15 nmol/mL reaction solution
  amounts of metal transferred after 5 min incubation: 0.14–0.18 nmol/mL reaction solution
  Ga and Fe transferred to the DFO:YxeB complex: > 70%
[16]
  Ga or Cr in the cells (import): contained Ga or Cr in the cells
[15]
  metal exchange rates or displaced substrate rates: 78%
  substrates bound to YxeB except DFO: 0.155 nmol/mL sample

## C=CC1=C(C)c2cc3[n-]c(cc4[n-]c(cc5nc(cc1n2)C(C)=C5C=C)c(C)c4CCC(=O)O)c(CCC(=O)O)c3C.O.[Fe+2] [hematin]
[5]; RP-HPLC, 40 min
  metal exchange rate (FO formed): ≤ 1%
[5]; RP-HPLC
  FO bound to YxeB (iron transferred to DFO): 0.003 nmol/mL sample

## ferric citrate [Fe-Cit]
[5]; RP-HPLC, 40 min
  metal exchange rate (FO formed): 45%
[5]; RP-HPLC
  FO bound to YxeB (iron transferred to DFO): 0.089 nmol/mL sample

— publication PMC4168784 (ACS Chemical Biology, 2014)
